Only some compounds are listed: those with a hit (about 3.5% of all), similar ones and a draw of the others.
MrgX1 antag – blocks BAM8-22 activation of human MrgX1 receptor; AID 588676; MRGX1-HEK293 calcium flux, Fluo-4, BAM8-22 antagonism; active compounds read low; 310,000 tested, 1.3% active; Q96LB2; B-score at 10 µM;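 active means calcium-response B-score plate-corrected more than 3 library SD below zero, starting fluorescence within 5 deviations, no agonist response on first addition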;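 further: peak minus trough fluorescence over baseline after final BAM8-22 challenge near maximal dose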
Target sequence (Q96LB2 whole entry, looked up): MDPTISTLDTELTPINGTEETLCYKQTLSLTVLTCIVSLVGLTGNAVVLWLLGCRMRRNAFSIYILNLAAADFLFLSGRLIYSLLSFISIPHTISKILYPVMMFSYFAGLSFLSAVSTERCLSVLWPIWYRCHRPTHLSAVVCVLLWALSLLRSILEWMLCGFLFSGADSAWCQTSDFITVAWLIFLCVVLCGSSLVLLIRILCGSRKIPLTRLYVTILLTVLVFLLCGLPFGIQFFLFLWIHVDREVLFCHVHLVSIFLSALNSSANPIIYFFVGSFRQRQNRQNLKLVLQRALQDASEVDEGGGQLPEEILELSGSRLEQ
MrgX1 allo act – allosterically activates human MrgX1 receptor signaling. Q96LB2. MrgX1-HEK293, Fluo-4 calcium flux, FDSS; active compounds read high. B-score at 10 µM. 310,000 tested, 0.63% active;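 active means plate-corrected calcium response at least 3 library SD above typical, normal starting fluorescence, not activating the receptor alone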;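 further: compound read alongside a low EC10 to EC30 dose of BAM8-22 agonist; peak minus trough fluorescence over baseline measured at the second addition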
RGS4 pot – potentiators or activators of RGS4; 310,000 tested, 0.92% active; B-score at 10 µM; HEK293 M3R/inducible RGS4, carbachol calcium flux Fluo4; active compounds read low;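 active means B-score of the integrated calcium signal more than 4 SD below the library mean, with starting fluorescence not abnormally high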;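 further: negative B-score means reduced calcium response which marks RGS4 activation or potentiation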
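Assay system: Inducible-RGS4 HEK293 cells carrying M3 receptor | Schedule: Compound preincubation 20 min at room temperature before agonist | Signal: Kinetic calcium fluorescence imaging with Fluo4-AM dye, 2 µM | Read-out basis: B score from integrated fluorescence ratio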
MrgX1 ag – human MrgX1 receptor agonism, primary screen; MrgX1-HEK293 cells, Fluo-4 calcium fluorescence, agonist mode; active compounds read high; Q96LB2; AID 588627; 310,000 tested, 0.44% active; B-score at 10 µM;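 active means calcium response B-score plate-corrected fluorescence ratio at least 3 library SD, with starting fluorescence B-score inside 5 SD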
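Material: HEK293 cells stably expressing human MrgX1 receptor | Quantity: 15,000 cells per well | Times: Cells plated overnight, dye loaded 0.5 h 37 °C, 0.5 h room temperature | Measured by: Kinetic Fluo-4 NW fluorescence of intracellular calcium | Control set: Positive and negative controls per plate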
RGS4 inh – inhibitors of human RGS4 | HEK293 M3R/RGS4 inducible, Fluo-4 calcium flux; active compounds read high; triggered by carbachol at its EC20 | B-score at 10 µM | P49798 | 310,000 tested, 0.45% active;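 active means B-score, a plate-corrected calcium signal, over three deviations above library mean, with baseline fluorescence within five deviations of library mean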;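 further: RGS4 expression induced by doxycycline in cells with stable M3 receptor; B-score is computed from the integrated fluorescence ratio over baseline after carbachol; higher B-score means a larger calcium signal and so more RGS4 inhibition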
Target sequence (P49798 whole entry, looked up): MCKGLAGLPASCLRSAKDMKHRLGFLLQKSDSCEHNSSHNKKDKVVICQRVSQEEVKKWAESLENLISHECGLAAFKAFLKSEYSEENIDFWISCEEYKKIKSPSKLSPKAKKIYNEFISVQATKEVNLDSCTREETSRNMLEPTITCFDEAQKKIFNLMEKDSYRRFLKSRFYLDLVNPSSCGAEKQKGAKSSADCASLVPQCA
MrgX1 PAM conf – reconfirmed allosteric activator of human MrgX1 receptor. 1,200 tested, 13% active. MrgX1-HEK293, Fluo-4 calcium fluorescence, FDSS. AID 602413. shares compounds with MrgX1 allo act. activation (ratio percentage), % at 10 µM;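 active means ratio at least 3 SD above the weak peptide control, stable starting fluorescence, no direct agonism earlier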;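 further: compound followed by low BAM8-22 agonist challenge near EC20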
HEK293 Ca flux – counter-screen for MrgX1 antagonists: effect in parental HEK293 cells; fluorescence ratio F(max-min)/F0 at 10 µM; 4,000 tested, 2% active; AID 624111; Fluo-4 calcium fluorescence, FDSS; shares compounds with MrgX1 antag;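 active means duplicate-averaged calcium fluorescence ratio at least three times the standard deviation of buffer wells, a nonspecific response in parental cells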
HEK293 Ca counter – counter-screen for MrgX1 allosteric activators: effect in parental HEK293 cells. 4,000 tested, 0.4% active. parental HEK293 calcium flux, Fluo-4 fluorescence ratio; active compounds read high. shares compounds with MrgX1 antag. fluorescence ratio F(max-min)/F0 at 10 µM;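 active means calcium fluorescence ratio, averaged over duplicates, at least 3 SD of the buffer-well ratio, meaning a nonspecific response in receptor-free cells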;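 further: untransfected parental HEK293 lacking MrgX1 used as counterscreen for MrgX1 allosteric activators; fluorescence change taken during the second addition on a kinetic imager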
HEK293 Ca cntr2 – activity in parental HEK293 cells lacking MrgX1 receptor. AID 624115. Fluo-4 calcium fluorescence (FDSS); active compounds read high. 4,000 tested, 8.7% active. fluorescence ratio F(max-min)/F0 at 10 µM. shares compounds with MrgX1 antag;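 active means calcium fluorescence ratio at least three times the spread of buffer wells, meaning a non-specific response in parental cells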
An asterisk follows results filed as active; i = inactive; x = not tested or not shown.

SMILES | MrgX1 antag | MrgX1 allo act | RGS4 pot | MrgX1 ag | RGS4 inh | MrgX1 PAM conf | HEK293 Ca flux | HEK293 Ca counter | HEK293 Ca cntr2
COc1cccc(N/C(N)=N/c2nc(C(F)(F)F)cc(C(F)(F)F)n2)c1 | i | 10* | i | i | i | i | i | i | i
CCOC(=O)C1=C(C)NC2=C(C(=O)CCC2)C1c1ccc(N(C)C)cc1 (stereo unspecified) | i | i | i | i | i | x | x | x | x
Cc1ccccc1OC(C)C(=O)NCCC1=CCCCC1 (stereo unspecified) | i | 10.9* | i | i | i | i | i | i | i
Cc1ccc(C)c(NC(=O)c2ccccc2O)c1 | i | i | i | i | i | x | x | x | x
CCN1C(=O)[C@H]2[C@@H](c3ccc(-c4ccc(F)cc4)c(OC)c3)N[C@@](CC(C)C)(C(=O)OC)[C@H]2C1=O | i | i | i | i | i | x | x | x | x
COCCN1CCN(Cc2nc(C3(c4ccc(C)cc4)CCCC3)no2)CC1 | i | 9* | i | i | i | i | i | i | i
Cc1cc(C2(c3ccc(O)c(C)c3)C(=O)Nc3ccccc32)ccc1O | i | i | i | i | i | x | x | x | x
CCc1nn(CC(=O)N(C)C2CCCCC2)c(=O)c2cc3cc(C)ccc3n12 | i | i | i | i | i | x | x | x | x
COCC(C)n1c(SCC(=O)c2cc(C)n(C)c2C)nc2ccccc2c1=O (stereo unspecified) | i | 13.4* | i | i | i | i | i | i | i
O=C(Nc1ccccc1N1CCOCC1)c1ccc2ccccc2c1 | i | 7.21* | i | i | i | i | i | i | i
CCc1c(C)nc2cc(-c3ccc(Cl)cc3)[nH]n2c1=O | i | i | i | i | i | x | x | x | x
CC(=O)c1sc(N2CCOCC2)nc1-c1ccccc1 | i | 12.3* | i | i | i | i | i | i | i
COCCCN1C(=O)c2[nH]nc(-c3ccccc3O)c2C1c1cccc(Cl)c1 (stereo unspecified) | i | i | i | i | i | x | x | x | x
C=CCNC(=O)C(=O)c1c(-c2ccccc2)[nH]c2ccccc12 | i | i | i | i | i | x | x | x | x
Cc1ccc(-n2c(COc3cccc(C)c3)n[nH]c2=S)cc1 | i | 11.3* | i | i | i | i | i | i | i
Cc1ccc(C)n1-n1c(C)nc2sc(-c3ccccc3)cc2c1=O | i | 19.2* | i | i | i | i | i | i | i
O=C(NCCc1ccccc1)C(=O)c1c(-c2ccccc2)[nH]c2ccccc12 | i | 11.4* | i | i | i | i | i | i | i
Cc1ccc(CN2CCSc3sccc3C2=O)cc1 | i | i | i | i | i | x | x | x | x
O=C1CC(NCc2ccc(F)cc2)C(=O)N1c1ccccc1 (stereo unspecified) | i | 8.11* | i | i | i | i | i | i | i
O=C(COc1ccccc1)NC1CCCN(Cc2ccccc2F)C1 (stereo unspecified) | i | i | i | i | i | x | x | x | x
Oc1ccccc1-c1cc(-c2ccc3c(c2)OCCO3)n[nH]1 | i | 6.92* | i | i | i | i | i | i | i
CN1C(=O)CSC1=NC12CC3CC(CC(C3)C1)C2 | i | 8.17* | i | i | i | i | i | i | i
CC(C)c1ccc(O)c(NC(=S)NC(=O)c2ccc3c(c2)OCO3)c1 | i | i | i | i | i | x | x | x | x
CCNC(=O)CN1c2cccc3cccc(c23)S1(=O)=O | i | 21.8* | i | i | i | i | i | i | i

Screens as filed in PubChem.
